From article PMC7236545 (Journal of the American Chemical Society, 2020)

Test system: HCT116 (wild-type APC) cells
Experiment: Cell viability / toxicity in HCT116
Assay type: cell-based
Conditions: Homo sapiens, HCT-116, read-out: IC50 (viability / growth inhibition)
Summary of the method: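 Dose-response toxicity assay of test compound on human HCT116 (APC wild-type) cells. Cells are kept in low-serum medium (0.2% FBS with growth factors), not fully defined medium. IC50 is the concentration that reduces cell viability by 50%.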

Compound: CC[C@H](C)C(=O)O[C@H]1CCC=C2C=C[C@H](C)[C@H](CC[C@@H](O)C[C@@H](O)CC(=O)O)[C@H]21 [Compactin, compactin]
- IC50: ~18.6 µM
